Active and inactive are the calls of the source. The rule behind the calls is not given here.
Key:
Dipeptidyl peptidase 4 = Dipeptidyl peptidase 4 (Mus musculus, UniProt P28843); experiment: Inhibition of DPP4 in C57BL/6 mouse serum pre-incubated for 5 mins followed by Gly-Pro-7-AMC substrate addition by fluorescence based assay; type: cell-free
[1] = Solubility in pH 6.8 buffer by nephelometry; type: physicochemical
[2] = Solubility in pH 7.4 buffer by nephelometry; type: physicochemical
[3] = Solubility in pH 7.0 buffer by nephelometry; type: physicochemical
[4] = Apparent permeability from apical to basolateral side in human Caco2 cells at 20 uM incubated for […] by LC-MS/MS analysis; type: ADME, cell-based; settings: Caco-2
[5] = Apparent permeability from basolateral to apical side in human Caco2 cells at 20 uM incubated for […] by LC-MS/MS analysis; type: ADME, cell-based; settings: Caco-2
[6] = Efflux ratio in human Caco2 cells at 20 uM incubated for […] by LC-MS/MS analysis; type: ADME, cell-based; settings: Caco-2
[7] = Stability in human intestinal S9 fractions assessed as phase I and phase II enzymes-mediated generation of systemic metabolites at 0.1 uM incubated at 37 degC for 10 mins by LC-MS/MS analysis; type: ADME, subcellular, Intestine, S9 fraction; settings: s9, 10 min
[8] = Stability in mouse intestinal S9 fractions assessed as phase I and phase II enzymes-mediated generation of systemic metabolites at 0.1 uM incubated at 37 degC for 10 mins by LC-MS/MS analysis; type: ADME, subcellular, Intestine, S9 fraction; settings: s9, 10 min
Mus musculus [9] = experiment: Inhibition of jejunum DPP4 in BALB/c mouse at 30 mg/kg, po after 8 hrs using Gly-Pro-7-AMC substrate by fluorescence based assay; type: functional, organism-based
Outline: (§1)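 Mice were dosed orally at 30 mg/kg and intestinal DPPIV activity was measured 8 h later in three intestinal segments. Activity is expressed relative to a vehicle control group, with n = 6 per group. Data are mean ± SEM, compared with control by Student's t-test.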

Mus musculus [10] = experiment: Inhibition of ileum DPP4 in BALB/c mouse at 30 mg/kg, po after 8 hrs using Gly-Pro-7-AMC substrate by fluorescence based assay; type: functional, organism-based; outline: as §1
Mus musculus [11] = experiment: Inhibition of colon DPP4 in BALB/c mouse at 30 mg/kg, po after 8 hrs using Gly-Pro-7-AMC substrate by fluorescence based assay; type: functional, organism-based; outline: as §1
[12] = Selectivity index, ratio of IC50 for recombinant human DPP8 to IC50 for inhibition of DPP4 in C57BL/6 mouse serum
[13] = Selectivity index, ratio of IC50 for recombinant human DPP9 to IC50 for inhibition of DPP4 in C57BL/6 mouse serum
HepG2 = experiment: Cytotoxicity in human HepG2 cells assessed as reduction in cell viability up to 200 uM incubated for 24 hrs by MTT assay; type: cell-based; settings: hepg2, 24 h
HEK293 = experiment: Cytotoxicity in HEK293 cells assessed as reduction in cell viability up to 200 uM incubated for 24 hrs by MTT assay; type: cell-based; settings: human, hek293, 24 h
Hepatocyte = experiment: Cytotoxicity in mouse primary hepatocytes assessed as reduction in cell viability up to 200 uM incubated for 24 hrs by MTT assay; type: cell-based
[14] = Toxicity in ICR mouse assessed as mouse survival at 1000 mg/kg, po administered as single dose after 4 days; settings: in vivo, 96 h
[15] = Toxicity in ICR mouse assessed as effect on body weight at 1000 mg/kg, po administered as single dose after 4 days; settings: in vivo, 96 h
[16] = Toxicity in ICR mouse assessed as effect on clinical parameters at 1000 mg/kg, po administered as single dose after 4 days; settings: in vivo, 96 h
[17] = Toxicity in ICR mouse assessed as effect on behavioral parameters at 1000 mg/kg, po administered as single dose after 4 days; settings: in vivo, 96 h

Sequence of Dipeptidyl peptidase 4 (P28843 whole entry): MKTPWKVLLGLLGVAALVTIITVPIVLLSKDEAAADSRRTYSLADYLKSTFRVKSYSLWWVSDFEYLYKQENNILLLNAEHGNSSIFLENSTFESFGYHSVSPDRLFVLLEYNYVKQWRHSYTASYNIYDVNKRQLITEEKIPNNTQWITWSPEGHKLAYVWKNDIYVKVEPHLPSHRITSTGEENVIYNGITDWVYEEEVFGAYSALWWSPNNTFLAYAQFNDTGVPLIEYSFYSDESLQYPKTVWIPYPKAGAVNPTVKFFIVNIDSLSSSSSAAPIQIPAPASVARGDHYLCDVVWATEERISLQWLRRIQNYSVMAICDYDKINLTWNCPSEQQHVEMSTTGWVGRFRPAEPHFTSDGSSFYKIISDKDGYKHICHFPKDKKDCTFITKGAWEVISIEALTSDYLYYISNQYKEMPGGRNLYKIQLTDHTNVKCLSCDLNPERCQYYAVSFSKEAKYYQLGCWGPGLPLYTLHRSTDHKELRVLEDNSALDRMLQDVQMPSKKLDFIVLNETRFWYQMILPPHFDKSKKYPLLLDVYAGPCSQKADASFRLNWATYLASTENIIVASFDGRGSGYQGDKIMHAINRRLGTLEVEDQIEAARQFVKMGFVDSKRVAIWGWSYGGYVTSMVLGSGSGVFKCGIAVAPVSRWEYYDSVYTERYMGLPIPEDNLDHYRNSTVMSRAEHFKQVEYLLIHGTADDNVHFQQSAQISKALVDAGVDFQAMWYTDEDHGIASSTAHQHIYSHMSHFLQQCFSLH

| SMILES | IC50 (Dipeptidyl peptidase 4) [nM] | solubility kinetic [1] [µM] | solubility kinetic [2] [µM] | solubility kinetic [3] [µM] | Papp A→B at […], 20 µM [4] [×10⁻⁶ cm/s] | Papp B→A at […], 20 µM [5] [×10⁻⁶ cm/s] | efflux ratio at […], 20 µM [6] | Stability [7] | Stability [8] | further results |
| --- | --- | --- | --- | --- | --- | --- | --- | --- | --- | --- |
| C[N+](C)(C)CCNC(=O)CCCCCCCCCCCOc1ccc2nc(C3(NC(=O)C[C@H](N)Cc4cc(F)c(F)cc4F)CCS(=O)(=O)CC3)sc2c1 | 116 |  |  |  |  |  |  |  |  |  |
| N[C@@H](CC(=O)NC1(c2nc3ccc(OCC(=O)NC[C@H](O)[C@@H](O)[C@@H](O)[C@H](O)CO)cc3s2)CCS(=O)(=O)CC1)Cc1cc(F)c(F)cc1F.O=C(O)C(F)(F)F | 2.2 | > 50 | > 50 | > 50 | 0.02 | 0.001 | 0.05 |  |  |  |
| C[N+](C)(C)CCNC(=O)CCCCCOc1ccc2nc(C3(NC(=O)C[C@H](N)Cc4cc(F)c(F)cc4F)CCS(=O)(=O)CC3)sc2c1.O=C(O)C(F)(F)F.O=C([O-])C(F)(F)F | 3 | > 50 | > 50 | > 50 | 0.02 | 0.11 | 6 |  |  |  |
| O=c1ccc2ccc(O)cc2o1 [UMBELLIFERONE] |  |  |  |  |  |  |  | Unstable | Unstable |  |
| C[C@]12CC[C@H]3[C@@H](CCC4=CC(=O)CC[C@@]43C)[C@@H]1CC[C@@H]2O [TESTOSTERONE] |  |  |  |  |  |  |  | Unstable | Unstable |  |
| N[C@@H](CC(=O)NC1(c2nc3ccc(OCCCCCCCCCCCC(=O)NC[C@H](O)[C@@H](O)[C@@H](O)[C@H](O)CO)cc3s2)CCS(=O)(=O)CC1)Cc1cc(F)c(F)cc1F | 168 |  |  |  |  |  |  |  |  |  |
| N[C@@H](CC(=O)NC1(c2nc3ccc(OCCCCCCCCCCCC(=O)NCCS(=O)(=O)O)cc3s2)CCS(=O)(=O)CC1)Cc1cc(F)c(F)cc1F | 81.8 |  |  |  |  |  |  |  |  |  |
| N[C@@H](CC(=O)N1CCn2c(nnc2C(F)(F)F)C1)Cc1cc(F)c(F)cc1F [SITAGLIPTIN] |  |  |  |  | 0.25 | 12.2 |  |  |  | inhibition (Mus musculus [9]): Active; inhibition (Mus musculus [10]): Active; inhibition (Mus musculus [11]): Active |
| N[C@@H](CC(=O)NC1(c2nc3ccc(OCCCCCC(=O)NC[C@H](O)[C@@H](O)[C@@H](O)[C@H](O)CO)cc3s2)CCS(=O)(=O)CC1)Cc1cc(F)c(F)cc1F.O=C(O)C(F)(F)F | 3.5 | > 50 | 20 to 50 | 20 to 50 | 0.02 | 0.27 | 13 |  |  |  |
| C[N+](C)(C)CCNC(=O)COc1ccc2nc(C3(NC(=O)C[C@H](N)Cc4cc(F)c(F)cc4F)CCS(=O)(=O)CC3)sc2c1.O=C(O)C(F)(F)F.O=C([O-])C(F)(F)F | 1.4 | > 50 | > 50 | > 50 | 0.02 | 0.004 | 0.2 | Stable | Stable | inhibition (Mus musculus [9]): Active; inhibition (Mus musculus [10]): Active; inhibition (Mus musculus [11]): Active |
| N[C@@H](CC(=O)NC1(c2nc3ccc(OCC(=O)NCCS(=O)(=O)O)cc3s2)CCS(=O)(=O)CC1)Cc1cc(F)c(F)cc1F.O=C(O)C(F)(F)F | 1.1 | > 50 | > 50 | > 50 | 0.04 | 0.01 | 0.3 | Stable | Stable | inhibition (Mus musculus [9]): Active; inhibition (Mus musculus [10]): Active; inhibition (Mus musculus [11]): Active; Ratio IC50 [12]: > 2000; Ratio IC50 [13]: > 2000; Activity (HepG2): Non-Toxic; Activity (HEK293): Non-Toxic; Activity (Hepatocyte): Non-Toxic; Activity [14]: Non-Toxic; Activity [15]: Non-Toxic; Activity [16]: Non-Toxic; Activity [17]: Non-Toxic |
| N[C@@H](CC(=O)NC1(c2nc3ccc(OCCCCCC(=O)NCCS(=O)(=O)O)cc3s2)CCS(=O)(=O)CC1)Cc1cc(F)c(F)cc1F.O=C(O)C(F)(F)F | 2 | 20 to 50 | > 50 | > 50 | 0.002 | 0.59 | 295 |  |  |  |

— ChEMBL document CHEMBL4334524, “Discovery of Highly Polar β-Homophenylalanine Derivatives as Nonsystemic Intestine-Targeted Dipeptidyl Peptidase IV Inhibitors” (J Med Chem, 2019)
